According to ChEMBL document CHEMBL3351343, “Synthesis and biological evaluation of novel sigma-1 receptor antagonists based on pyrimidine scaffold as agents for treating neuropathic pain” (J Med Chem, 2014):

Assays:
[1] = tested on: Rattus norvegicus; test: Cmax in Sprague-Dawley rat at 320 mg/kg, po by HPLC/MS/MS analysis; assay type: ADME, organism-based; design: dose 320 mg/kg, route oral; conditions: in vivo
Procedure, shortened: (§1)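 Sprague-Dawley rats (250 ± 5.0 g), n = 8/group, dosed iv via lateral tail vein at 16 mg/kg in 100% saline or by oral gavage at 320 mg/kg as suspension in 0.5% methylcellulose. Serial tail-vein blood into heparinized tubes at 30 min, 1, 2, 3, 4, 5, 6, 7 and 24 h. Plasma treated by acetonitrile protein precipitation, then HPLC/MS on C18 column, 40 °C.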

[2] = Half life in Sprague-Dawley rat at 320 mg/kg, po by HPLC/MS/MS analysis; assay type: ADME, organism-based; design: dose 320 mg/kg, route oral; conditions: in vivo; procedure, shortened: as §1
[3] = target: Adrenergic receptor alpha-1 (Rattus norvegicus) (UniProt P15823+P23944+P43140); test: Displacement of [3H]-prazosin from rat cerebral cortex adrenergic alpha-1 receptor at 1 uM after 60 mins by liquid scintillation counting analysis; assay type: tissue-based
[4] = AUC (0 to infinity) in Sprague-Dawley rat at 16 mg/kg, iv by HPLC/MS/MS analysis; conditions: plasma
[5] = Displacement of [3H]-DTG from sigma-2 receptor in Dunkin Hartley guinea pig brain membrane after 120 mins by liquid scintillation counting analysis in presence of (+)-SKF10047; design: species or system Cavia porcellus
[6] = AUC (0 to 24 hrs) in Sprague-Dawley rat at 16 mg/kg, iv by HPLC/MS/MS analysis; conditions: plasma
[7] = target: Norepinephrine transporter (Rattus norvegicus) (UniProt Q9WTR4); test: Displacement of [N-methyl-3H]-nisoxetine from rat hippocampal membrane Noradrenaline transporter at 1 uM after 8 hrs by liquid scintillation counting analysis; assay type: tissue-based; conditions: Hippocampus
[8] = target: Sigma non-opioid intracellular receptor 1 (Cavia porcellus, UniProt Q60492); test: Displacement of [3H]-(+)-pentazocine from sigma-1 receptor in Dunkin Hartley guinea pig brain membranes after 180 mins by liquid scintillation counting analysis; design: species or system Membrane
Sequence of Sigma non-opioid intracellular receptor 1 (Q60492 whole entry): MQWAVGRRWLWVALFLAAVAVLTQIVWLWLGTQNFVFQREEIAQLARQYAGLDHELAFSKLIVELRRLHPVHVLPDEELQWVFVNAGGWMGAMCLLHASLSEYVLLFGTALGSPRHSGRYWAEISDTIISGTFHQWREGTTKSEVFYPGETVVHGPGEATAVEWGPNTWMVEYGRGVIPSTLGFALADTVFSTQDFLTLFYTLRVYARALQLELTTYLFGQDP

[9] = tested on: Mus musculus; test: Antinociceptive activity in Kun Ming mouse pain model assessed as reduction in licking and biting time during phase-2 at 80 mg/kg, ip administered 15 mins prior to formalin challenge relative to vehicle-treated control; assay type: functional; conditions: route intraperitoneal
Procedure, shortened: (§2)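 Kun Ming mice (20 ± 2.0 g), 10–12 per group, given vehicle (30% PEG 400) or drug ip at 10 mL/kg 15 min before intraplantar formalin. Time spent licking or biting the injected paw scored at 0–5 min (phase I) and 15–45 min (phase II). Effect (%) = (LTV − LTD)/LTV × 100.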

[10] = target: Cannabinoid receptor 1 (Homo sapiens) (UniProt P21554); test: Displacement of [3H]-CP-55940 from human CB1 receptor expressed in CHO cells at 1 uM after 90 mins by liquid scintillation counting analysis; assay type: cell-based
Sequence of Cannabinoid receptor 1 (Homo sapiens) (P21554 whole entry): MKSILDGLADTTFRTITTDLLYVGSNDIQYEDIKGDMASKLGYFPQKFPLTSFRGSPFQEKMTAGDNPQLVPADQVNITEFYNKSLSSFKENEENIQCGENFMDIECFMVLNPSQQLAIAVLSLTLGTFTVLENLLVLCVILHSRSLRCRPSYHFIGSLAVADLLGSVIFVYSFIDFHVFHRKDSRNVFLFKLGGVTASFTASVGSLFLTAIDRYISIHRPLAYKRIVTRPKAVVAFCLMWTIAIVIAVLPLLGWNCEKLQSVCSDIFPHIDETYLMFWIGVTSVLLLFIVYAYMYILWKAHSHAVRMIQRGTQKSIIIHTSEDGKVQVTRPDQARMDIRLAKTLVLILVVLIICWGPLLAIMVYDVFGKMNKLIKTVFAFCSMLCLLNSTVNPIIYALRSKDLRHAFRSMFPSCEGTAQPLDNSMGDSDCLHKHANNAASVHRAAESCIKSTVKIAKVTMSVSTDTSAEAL

[11] = Tmax in Sprague-Dawley rat at 320 mg/kg, po by HPLC/MS/MS analysis; assay type: ADME, organism-based; design: dose 320 mg/kg, route oral; conditions: in vivo; procedure, shortened: as §1
[12] = tested on: Rattus norvegicus; test: Antineuropathic pain activity in po dosed Sprague-Dawley rat chronic constriction injury model assessed as inhibition of mechanical allodynia measured on day 15 relative to sham-treated control; assay type: functional
Procedure, shortened: (§3)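 Sprague-Dawley rats, sciatic nerve chronic constriction injury (four loose 4-0 silk ligatures, chloral hydrate anaesthesia); sham has nerve exposed without ligation. Model confirmed on day 14. Oral dosing in 0.5% methylcellulose, 10 mL/kg, twice daily on days 15–18. Read after first dose (day 15) and last dose (day 18). Von Frey withdrawal threshold and radiant-heat plantar withdrawal latency (30 s cutoff), each paw sampled four times and averaged; 10 rats/group.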

[13] = tested on: Mus musculus; test: Antinociceptive activity in ip dosed Kun Ming mouse pain model assessed as reduction in licking and biting time during phase-1 administered 15 mins prior to formalin challenge relative to vehicle-treated control; assay type: functional; procedure, shortened: as §2
[14] = tested on: Rattus norvegicus; test: Antineuropathic pain activity in po dosed Sprague-Dawley rat chronic constriction injury model assessed as inhibition of thermal hypersensitivity measured on day 15 relative to sham-treated control; assay type: functional; procedure, shortened: as §3
[15] = tested on: Mus musculus; test: Toxicity in Kun Ming mouse at 20 to 80 mg/kg, ip measured after 30 to 120 mins by rotarod test; assay type: organism-based; design: route intraperitoneal; conditions: in vivo
Procedure, shortened: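 Rotarod test in Kun Ming mice pretrained to stay 300 s at 10 rpm. Latency to fall from drum turning at 10 rpm measured 30, 60, 90 and 120 min after ip dosing; 8–10 mice per group.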

[16] = AUC (0 to infinity) in Sprague-Dawley rat at 320 mg/kg, po by HPLC/MS/MS analysis; assay type: ADME, organism-based; design: dose 320 mg/kg, route oral, time infinity; conditions: plasma; procedure, shortened: as §1
[17] = tested on: Rattus norvegicus; test: Antineuropathic pain activity in po dosed Sprague-Dawley rat chronic constriction injury model assessed as inhibition of thermal hypersensitivity measured on day 18 by repeated dose treatment assay relative to sham-treated control; assay type: functional; procedure, shortened: as §3
[18] = target: Adrenergic receptor alpha-2 (Rattus norvegicus) (UniProt P22086+P19328+P22909); test: Displacement of [3H]-rauwolscine from rat cerebral cortex adrenergic alpha-2 receptor at 1 uM after 60 mins by liquid scintillation counting analysis; assay type: tissue-based
[19] = target: Sodium channel protein type 9 subunit alpha (Homo sapiens) (UniProt Q15858); test: Inhibition of from human Nav 1.7 channel expressed in HEK293 cells at 1 uM after 5 mins by electrophysiological analysis; assay type: cell-based
Sequence of Sodium channel protein type 9 subunit alpha (Homo sapiens) (Q15858 whole entry, looked up): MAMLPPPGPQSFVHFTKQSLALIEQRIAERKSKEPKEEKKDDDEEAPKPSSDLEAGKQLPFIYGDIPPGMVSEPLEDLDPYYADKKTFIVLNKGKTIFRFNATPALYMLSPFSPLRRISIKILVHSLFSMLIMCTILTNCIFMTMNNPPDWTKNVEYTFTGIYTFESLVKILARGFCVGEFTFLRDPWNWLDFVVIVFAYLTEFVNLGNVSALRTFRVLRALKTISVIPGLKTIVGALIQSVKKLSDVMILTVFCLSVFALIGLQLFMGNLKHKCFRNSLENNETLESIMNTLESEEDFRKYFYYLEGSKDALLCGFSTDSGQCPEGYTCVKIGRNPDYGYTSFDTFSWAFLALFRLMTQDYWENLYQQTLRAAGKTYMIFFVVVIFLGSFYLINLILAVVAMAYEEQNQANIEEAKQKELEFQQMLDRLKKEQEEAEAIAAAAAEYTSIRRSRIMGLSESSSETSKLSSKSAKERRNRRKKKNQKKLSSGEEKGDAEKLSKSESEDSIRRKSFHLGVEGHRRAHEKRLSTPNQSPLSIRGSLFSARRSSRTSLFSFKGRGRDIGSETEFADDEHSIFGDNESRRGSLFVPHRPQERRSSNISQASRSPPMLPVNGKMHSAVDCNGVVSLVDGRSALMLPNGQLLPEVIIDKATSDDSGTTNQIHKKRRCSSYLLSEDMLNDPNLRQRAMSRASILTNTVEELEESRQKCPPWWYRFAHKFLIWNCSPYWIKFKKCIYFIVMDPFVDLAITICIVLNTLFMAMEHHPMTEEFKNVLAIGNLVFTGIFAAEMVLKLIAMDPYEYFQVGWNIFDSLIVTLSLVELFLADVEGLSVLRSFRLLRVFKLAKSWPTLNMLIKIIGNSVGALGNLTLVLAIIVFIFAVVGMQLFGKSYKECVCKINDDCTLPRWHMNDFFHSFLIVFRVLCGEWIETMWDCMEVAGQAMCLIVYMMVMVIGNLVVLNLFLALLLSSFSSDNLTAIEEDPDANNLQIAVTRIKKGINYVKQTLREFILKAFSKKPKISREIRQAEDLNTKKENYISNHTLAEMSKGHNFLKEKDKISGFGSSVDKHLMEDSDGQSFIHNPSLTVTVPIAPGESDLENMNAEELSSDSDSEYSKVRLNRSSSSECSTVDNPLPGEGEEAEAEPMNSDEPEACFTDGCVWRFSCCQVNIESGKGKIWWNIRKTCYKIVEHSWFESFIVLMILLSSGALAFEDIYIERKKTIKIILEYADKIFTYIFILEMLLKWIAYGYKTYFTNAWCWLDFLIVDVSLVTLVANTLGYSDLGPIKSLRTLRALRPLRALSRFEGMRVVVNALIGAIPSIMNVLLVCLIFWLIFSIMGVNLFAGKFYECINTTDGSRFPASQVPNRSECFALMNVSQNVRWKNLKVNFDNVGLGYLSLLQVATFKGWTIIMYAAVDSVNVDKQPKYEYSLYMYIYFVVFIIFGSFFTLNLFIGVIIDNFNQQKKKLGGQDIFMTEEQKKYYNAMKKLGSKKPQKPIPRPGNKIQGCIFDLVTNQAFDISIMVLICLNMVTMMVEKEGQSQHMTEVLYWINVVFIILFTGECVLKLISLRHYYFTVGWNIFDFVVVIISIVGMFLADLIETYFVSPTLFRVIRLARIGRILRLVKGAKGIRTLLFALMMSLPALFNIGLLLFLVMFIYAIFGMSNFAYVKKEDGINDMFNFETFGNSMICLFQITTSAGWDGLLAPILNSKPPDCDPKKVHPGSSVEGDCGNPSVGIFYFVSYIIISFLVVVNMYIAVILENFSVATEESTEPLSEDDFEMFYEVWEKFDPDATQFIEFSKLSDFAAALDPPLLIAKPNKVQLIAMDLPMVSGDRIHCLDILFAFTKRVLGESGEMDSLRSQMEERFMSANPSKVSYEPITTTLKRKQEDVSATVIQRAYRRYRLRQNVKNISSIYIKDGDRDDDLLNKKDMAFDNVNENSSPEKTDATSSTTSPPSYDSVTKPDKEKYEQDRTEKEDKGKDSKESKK

[20] = Half life in Sprague-Dawley rat at 16 mg/kg, iv by HPLC/MS/MS analysis; conditions: in vivo
[21] = target: Histamine H3 receptor (Rattus norvegicus) (UniProt Q9QYN8); test: Displacement of [3H]-N-alpha-methylhistamine from rat cerebral cortex histamine H3 receptor at 1 uM after 30 mins by liquid scintillation counting analysis; assay type: tissue-based
Sequence of Histamine H3 receptor (Rattus norvegicus) (Q9QYN8 whole entry): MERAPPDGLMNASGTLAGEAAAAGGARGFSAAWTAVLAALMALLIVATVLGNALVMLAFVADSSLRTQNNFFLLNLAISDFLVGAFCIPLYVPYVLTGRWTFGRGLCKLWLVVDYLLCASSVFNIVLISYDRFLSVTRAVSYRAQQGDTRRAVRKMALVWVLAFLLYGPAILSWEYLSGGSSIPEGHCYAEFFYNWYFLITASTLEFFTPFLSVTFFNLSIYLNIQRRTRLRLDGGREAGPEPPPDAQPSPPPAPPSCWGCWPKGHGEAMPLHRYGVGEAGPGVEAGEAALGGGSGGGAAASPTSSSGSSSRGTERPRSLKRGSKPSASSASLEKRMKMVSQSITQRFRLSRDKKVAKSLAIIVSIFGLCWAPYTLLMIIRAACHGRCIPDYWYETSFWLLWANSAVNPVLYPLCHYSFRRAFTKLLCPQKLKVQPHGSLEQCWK

[22] = target: Transient receptor potential cation channel subfamily V member 1 (Homo sapiens) (UniProt Q8NER1); test: Inhibition of from human TRPV-1 channel expressed in HEK293 cells at 1 uM after 5 mins by electrophysiological analysis; assay type: cell-based
Sequence of Transient receptor potential cation channel subfamily V member 1 (Homo sapiens) (Q8NER1 whole entry): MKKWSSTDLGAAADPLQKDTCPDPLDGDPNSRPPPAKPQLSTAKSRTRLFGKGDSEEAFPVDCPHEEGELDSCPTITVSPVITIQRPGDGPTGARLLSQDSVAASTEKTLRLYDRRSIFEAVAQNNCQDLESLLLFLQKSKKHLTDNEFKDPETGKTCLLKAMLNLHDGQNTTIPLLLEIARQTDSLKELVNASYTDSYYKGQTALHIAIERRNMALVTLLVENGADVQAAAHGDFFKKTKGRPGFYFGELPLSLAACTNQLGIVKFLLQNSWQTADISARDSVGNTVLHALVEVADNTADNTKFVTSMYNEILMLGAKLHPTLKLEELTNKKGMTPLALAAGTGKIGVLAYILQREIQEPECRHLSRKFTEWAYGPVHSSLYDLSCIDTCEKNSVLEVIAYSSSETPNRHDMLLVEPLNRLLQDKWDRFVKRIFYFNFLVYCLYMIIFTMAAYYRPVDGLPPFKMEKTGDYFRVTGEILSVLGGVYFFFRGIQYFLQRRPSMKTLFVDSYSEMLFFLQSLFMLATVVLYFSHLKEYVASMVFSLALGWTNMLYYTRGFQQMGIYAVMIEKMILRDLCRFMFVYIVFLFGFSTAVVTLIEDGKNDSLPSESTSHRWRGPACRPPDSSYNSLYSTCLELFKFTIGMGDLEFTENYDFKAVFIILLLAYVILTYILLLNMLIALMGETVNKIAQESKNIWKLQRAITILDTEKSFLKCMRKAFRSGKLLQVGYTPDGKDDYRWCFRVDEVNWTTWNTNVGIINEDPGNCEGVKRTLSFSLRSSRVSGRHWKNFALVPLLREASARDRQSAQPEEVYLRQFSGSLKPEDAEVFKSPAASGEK

[23] = target: Cannabinoid receptor 2 (Homo sapiens) (UniProt P34972); test: Displacement of [3H]-CP-55940 from human CB2 receptor expressed in HEK cells at 1 uM after 90 mins by liquid scintillation counting analysis; assay type: cell-based; conditions: HEK293
[24] = target: Sodium-dependent serotonin transporter (Rattus norvegicus) (UniProt P31652); test: Displacement of [3H]-paroxetine from rat cerebral cortex serotonin HT transporter at 1 uM after 10 mins by liquid scintillation counting analysis; assay type: tissue-based
Sequence of Sodium-dependent serotonin transporter (Rattus norvegicus) (P31652 whole entry): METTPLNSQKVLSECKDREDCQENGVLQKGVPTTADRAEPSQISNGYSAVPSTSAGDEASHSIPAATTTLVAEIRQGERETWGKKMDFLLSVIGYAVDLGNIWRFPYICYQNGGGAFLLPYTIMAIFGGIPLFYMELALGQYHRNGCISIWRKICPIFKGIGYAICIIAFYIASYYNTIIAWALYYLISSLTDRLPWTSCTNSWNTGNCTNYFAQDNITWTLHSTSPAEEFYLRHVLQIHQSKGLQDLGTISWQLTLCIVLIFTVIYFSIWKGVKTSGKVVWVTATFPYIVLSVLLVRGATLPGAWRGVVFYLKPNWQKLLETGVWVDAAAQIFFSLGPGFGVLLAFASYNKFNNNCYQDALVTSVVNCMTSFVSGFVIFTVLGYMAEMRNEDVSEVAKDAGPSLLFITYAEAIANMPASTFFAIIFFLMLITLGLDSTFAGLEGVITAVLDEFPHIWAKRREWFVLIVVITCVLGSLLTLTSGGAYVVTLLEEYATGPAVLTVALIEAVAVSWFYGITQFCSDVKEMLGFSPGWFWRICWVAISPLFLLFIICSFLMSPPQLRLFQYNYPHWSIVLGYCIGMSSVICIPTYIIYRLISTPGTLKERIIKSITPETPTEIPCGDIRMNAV

[25] = tested on: Rattus norvegicus; test: Cmax in Sprague-Dawley rat at 16 mg/kg, iv by HPLC/MS/MS analysis; assay type: ADME, organism-based; design: dose 16 mg/kg, route intravenous; conditions: in vivo; procedure, shortened: as §1
[26] = target: Mu-type opioid receptor (Homo sapiens) (UniProt P35372); test: Displacement of [3H]-diprenorphine from human mu-opioid receptor at 1 uM after 150 mins by liquid scintillation counting analysis
Sequence of Mu-type opioid receptor (Homo sapiens) (P35372 whole entry): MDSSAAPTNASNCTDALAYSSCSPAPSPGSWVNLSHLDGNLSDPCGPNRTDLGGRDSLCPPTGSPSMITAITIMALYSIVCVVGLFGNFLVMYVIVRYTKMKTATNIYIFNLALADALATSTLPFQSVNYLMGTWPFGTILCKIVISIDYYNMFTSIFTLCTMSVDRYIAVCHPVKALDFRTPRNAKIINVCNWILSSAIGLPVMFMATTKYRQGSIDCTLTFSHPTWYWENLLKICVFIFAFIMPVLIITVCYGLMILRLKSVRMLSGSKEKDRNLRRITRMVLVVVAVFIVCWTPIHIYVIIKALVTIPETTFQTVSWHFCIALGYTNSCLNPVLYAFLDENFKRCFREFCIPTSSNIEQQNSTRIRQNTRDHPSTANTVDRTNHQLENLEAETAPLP

[27] = Acute toxicity in po dosed Kun Ming mouse after 24 hrs; assay type: organism-based; conditions: in vivo
[28] = Oral bioavailability in Sprague-Dawley rat at 320 mg/kg; assay type: ADME, organism-based; conditions: in vivo

SMILES: Cc1nc(-c2ccc(Cl)cc2)nc(OCCCN2CCCCC2)c1Cl
- Cmax [1]: 17400 ng/mL
- half-life [2]: 3.81 h
- inhibition [3]: < 50%
- AUC(0-inf) [4]: 3690 ng·h/mL
- Ki [5]: 1420 nM
- AUC(0-t) at 24 h [6]: 3300 ng·h/mL
- inhibition [7]: < 50%
- Ki [8]: 1.06 nM
- Time [9]: 37.41 s
- inhibition [10]: < 50%
- Tmax [11]: 0.5 h
- inhibition [12]: Dose-dependent effect
- ED50 ([12]; 360 h): 58.2 mg/kg
- Activity [13]: Dose-dependent effect
- ED50 [13]: 48.4 mg/kg
- inhibition [14]: Dose-dependent effect
- ED50 ([14]; 360 h): 47.2 mg/kg
- Activity [15]: Non-toxic
- AUC(0-inf) [16]: 55400 ng·h/mL
- inhibition [17]: Dose-dependent effect
- ED50 ([17]; 432 h): 50.2 mg/kg
- inhibition [18]: < 50%
- inhibition [19]: < 50%
- half-life [20]: 10.6 h
- inhibition [21]: < 50%
- inhibition [22]: < 50%
- inhibition [23]: < 50%
- inhibition [24]: < 50%
- Cmax [25]: 7260 ng/mL
- inhibition [26]: < 50%
- LD50 at 24 h [27]: > 2000 mg/kg
- bioavailability [28]: 75.1%
